UCH37 inh: inhibitors of human UCH37 deubiquitinase, primary screen, biochemical, Ub-AMC cleavage, fluorescence | actives 0.33% (n = 330,000) | purified proteasome/UCH37 | inhibition, % (test concentration not listed) | Ubiquitin carboxyl-terminal hydrolase isozyme L5 (Homo sapiens), Q9Y5K5;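 active = mean inhibition over replicate wells above about 20%, limit read from the data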
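Reagent: Ub-AMC substrate; assay system: Proteasome-associated human UCH37 deubiquitinase; controls: no-proteasome and no-compound wells; read-out: % inhibition of Ub-AMC cleavage fluorescence; timing: 30 min preincubation with enzyme, 25 min cleavage at room temperature; signal: AMC fluorescence from Ub-AMC cleavage, excitation 355 nm, emission 460 nm; buffer or medium: Tris-HCl pH 7.4 plus ovalbumin, ATP-MgCl2, DTT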
NR3A LBD binder: binders of NR3A ligand-binding domain, primary screen, biophysical, differential scanning fluorimetry, uHTS; Tm shift relative to glycine control, % at 25 µM; actives 2.5% (n = 340,000); Glutamate receptor ionotropic, NMDA 3A (GRIN3A) ligand-binding domain; NR3A LBD differential scanning fluorimetry, Tm shift; 0% = protein alone, 100% = glycine-bound protein;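 active = melting temperature shift of at least 10% of the positive control shift, at one fixed dose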
NadD inh: inhibitors of S. aureus NadD, primary screen, biochemical, colorimetric, uHTS; purified NadD enzyme, colorimetric absorbance read-out; inhibition, % at 20 µM; actives 0.78% (n = 360,000); AID 602399, 2012; in the data active = inhibition above about 26%
SENP1 FRET inh: human SENP1 catalytic domain inhibitors, primary screen, biochemical, FRET, uHTS | Sentrin-specific protease 1 (Homo sapiens), Q9P0U3 | recombinant SENP1 catalytic domain, CyPet-SUMO1-YPet FRET cleavage | inhibition, % at 10 µM | actives 0.21% (n = 360,000) | AID 624204, 2012;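 active = inhibition at least 30% at 10 µM, raw YFP signal under a set limit, fluorescence ratio 0.5 to 1.5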
Target sequence (Q9P0U3 419-644 limits assumed): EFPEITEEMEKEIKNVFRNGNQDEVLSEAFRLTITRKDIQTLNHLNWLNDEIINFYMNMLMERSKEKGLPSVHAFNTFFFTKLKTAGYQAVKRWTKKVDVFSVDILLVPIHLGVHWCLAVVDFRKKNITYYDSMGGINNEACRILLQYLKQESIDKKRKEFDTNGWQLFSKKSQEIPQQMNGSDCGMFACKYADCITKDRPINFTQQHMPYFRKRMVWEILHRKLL
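Material – human SENP1 catalytic domain · Input – SENP1 enzyme, 20 pM final · Compound dosing – single concentration of 10 µM compound, 0.5% DMSO final · Timing – enzyme reaction for 50 min at room temperature, dark · Measured by – FRET fluorescence in CFP and YFP emission channels · Control set – no-enzyme wells low, DMSO-plus-enzyme wells high control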
ATG4B inh: ATG4B protease inhibitors, primary screen, biochemical, fluorescence, uHTS. actives 0.51% (n = 340,000). ATG4B cleavage of LC3-PLA2, NBD-HPC fluorescence, 1 h. inhibition, % at 8.33 µM; in the data active = inhibition above about 40%
Target sequence (Q9Y4P1 whole entry, looked up): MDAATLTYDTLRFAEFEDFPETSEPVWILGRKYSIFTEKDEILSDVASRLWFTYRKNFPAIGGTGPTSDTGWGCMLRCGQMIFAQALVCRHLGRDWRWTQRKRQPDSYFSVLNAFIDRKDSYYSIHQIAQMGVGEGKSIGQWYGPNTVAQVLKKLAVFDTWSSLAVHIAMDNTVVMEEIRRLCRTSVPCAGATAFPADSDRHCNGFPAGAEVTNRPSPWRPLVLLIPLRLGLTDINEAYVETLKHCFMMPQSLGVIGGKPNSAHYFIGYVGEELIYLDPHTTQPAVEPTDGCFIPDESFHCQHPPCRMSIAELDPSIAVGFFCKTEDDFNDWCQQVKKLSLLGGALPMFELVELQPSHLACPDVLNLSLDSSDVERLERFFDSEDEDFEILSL
NadD inh conf: inhibitors of S. aureus NadD, confirmation, biochemical, colorimetric, single concentration. shares compounds with NadD inh. purified S. aureus NadD, colorimetric enzyme assay. inhibition, % at 20 µM. actives 13% (n = 2,000); in the data active = inhibition mostly above about 42%, no sharp cut-off; inactive = mostly below about 42%
Each line names hits and unclear results; the compound was inactive in the other large screens (follow-up assays come after a bar, where shown). A selection: hits, their analogues and other compounds. The true share with any hit is near 3.6%.

O=C(NCCSCc1c(F)cccc1Cl)Nc1ccccc1	none
COc1cccc(-n2c(SCC(=O)Nc3sc4c(c3C(N)=O)CCC4)nc3ccccc3c2=O)c1	NadD inh 31.7 | NadD inh conf inactive
O=C(/C=C/c1ccco1)NC(=S)Nc1cc(-c2nc3ccccc3s2)ccc1Cl	NR3A LBD binder 17.8, NadD inh 52.1 | NadD inh conf inactive
CCNC(=S)NNC(=O)c1cc(-c2cccc(OC)c2)nc2ccccc12	none
CC(=NNS(=O)(=O)c1ccc([N+](=O)[O-])cc1)c1c[nH]c2ccccc12	none (no result: NR3A LBD binder, NadD inh, SENP1 FRET inh, ATG4B inh)
O=C(N/N=C/c1ccc([N+](=O)[O-])o1)c1cn(-c2ccccc2)nc1-c1ccccc1	NR3A LBD binder 13, NadD inh 31 (no result: UCH37 inh) | NadD inh conf inactive
O=C(/C=C/c1cccs1)Nc1cccc(NC(=O)/C=C/c2cccs2)n1	NR3A LBD binder 24, NadD inh 32 | NadD inh conf inactive
Cc1cccc2sc(NNC(=O)c3cc(-c4cccs4)nc4ccccc34)nc12	NadD inh 49 (no result: UCH37 inh) | NadD inh conf 48
CC(=NNc1nccnc1Cl)c1ccc(F)cc1	none (no result: NR3A LBD binder, NadD inh, SENP1 FRET inh, ATG4B inh)
Cn1cnc(C(=O)NCc2ccc(CNC(=O)OC(C)(C)C)cc2)c1C(=O)NCc1ccc(CNC(=O)OC(C)(C)C)cc1	NadD inh 32.9 | NadD inh conf inactive
O=C(O)c1cccc(NC(=S)N/N=C/c2ccccc2OCc2ccc(Br)cc2)c1	NadD inh 45.3 (no result: UCH37 inh) | NadD inh conf 64.1
CCc1ccc(OCC2NCCc3cc(OC)c(OC)cc32)cc1 (configuration not stated)	none
COc1ccc(N/C=C2\C(=O)CCc3c2oc2cc(Cl)c(O)c(Cl)c32)cc1	NadD inh 44.5 | NadD inh conf inactive
Cc1ccc(NC(=O)CON=Cc2ccccc2C)c(C)c1	none (no result: NR3A LBD binder, NadD inh, SENP1 FRET inh, ATG4B inh)
Nc1ccc2ccc(O)cc2c1	none
CC(C)(C)c1cc[n+](/C(C(=S)Nc2ccccc2F)=C(/[O-])c2ccc3c(c2)OCCO3)cc1	none
O=C(CNC(=O)c1ccccc1Br)NN=Cc1cccnc1	none (no result: NR3A LBD binder, NadD inh, SENP1 FRET inh, ATG4B inh)
Cc1ccc2[nH]cc(CCNC(=O)c3ccc4c(c3)OCO4)c2c1	none
O=C(/C=C/c1cccs1)Nc1nccs1	none
Cc1ccc(Cl)cc1Nc1nc(-c2sc(NC(=O)C(C)(C)C)nc2C)cs1	NadD inh 34 | NadD inh conf inactive
CC1CC(NC(=O)c2c(O)nc3sccn3c2=O)CC(C)(C)C1 (configuration not stated)	NadD inh 34.9 | NadD inh conf inactive
[O-]/C(=C(\C(=S)Nc1ccccc1F)[n+]1ccccc1)c1ccc(-c2ccccc2)cc1	NadD inh 31 | NadD inh conf inactive
O=[N+]([O-])c1ccc(Cl)c(S(=O)(=O)Nc2cccc(-c3ccc(N4CCCC4)nn3)c2)c1	NR3A LBD binder 16, NadD inh 63 | NadD inh conf 52
COc1cccc(C=NNC(=O)CCn2c3ccccc3c3ccccc32)c1	none (no result: NR3A LBD binder, NadD inh, SENP1 FRET inh, ATG4B inh)
COc1ccccc1/C=C/C(=O)NCC(=O)NN=Cc1ccc2c(c1)OCO2	none (no result: NR3A LBD binder, NadD inh, SENP1 FRET inh, ATG4B inh)
COc1cccc(-c2cc(C(=O)Nc3nc4ccccc4s3)c3ccccc3n2)c1	NadD inh 36 | NadD inh conf inactive
Cc1ccc(-n2nc3c(c2NC(=O)c2cccs2)CSC3)cc1	NadD inh 56.3 | NadD inh conf 77.2
Cc1c(C(=O)NN=Cc2ccc(N(C)C)cc2)[nH]c2ccc(Cl)cc12	none (no result: NR3A LBD binder, NadD inh, SENP1 FRET inh, ATG4B inh)
COc1cccc(C(=O)Oc2c(Br)cc(Br)cc2/C=N/NC(=O)c2cc(C)[nH]n2)c1	NadD inh 42.1 (no result: UCH37 inh) | NadD inh conf inactive
O=C(NNC(=O)c1cc(-c2ccc(Br)cc2)nc2ccccc12)c1csc(N2CCOCC2)n1	NadD inh 31.2 | NadD inh conf inactive
Cn1c2ccccc2c(=O)c2ccc(NCCc3cccs3)cc21	NadD inh 35.7 | NadD inh conf inactive
Cc1ccc(S(=O)(=O)Nc2cccc(-c3ccc(N4CCCCCC4)nn3)c2)c(C)c1	NadD inh 42 | NadD inh conf inactive
O=C(NN=Cc1ccc(Cl)cc1Cl)c1cccc(F)c1	none (no result: NR3A LBD binder, NadD inh, SENP1 FRET inh, ATG4B inh)
O=C(N/N=C/c1ccc([N+](=O)[O-])o1)c1cn(-c2ccccc2)nc1-c1ccc(Cl)cc1	NR3A LBD binder 34, NadD inh 36 (no result: UCH37 inh) | NadD inh conf inactive
Cc1c(Cl)cccc1Nc1n[nH]c(=S)s1	NadD inh 32.4 (no result: UCH37 inh) | NadD inh conf inactive
O=C(/C=C/c1ccco1)NC(=S)Nc1cccc(-c2nc3ccccc3o2)c1	NadD inh 30.7 | NadD inh conf inactive
COc1cc(OC)c(OC)cc1C=NNC(=S)NCC1CCCO1 (configuration not stated)	none (no result: NR3A LBD binder, NadD inh, SENP1 FRET inh, ATG4B inh)
CCOc1ccc(C=NN2C(C)CCCC2C)cc1OC (configuration not stated)	none (no result: NR3A LBD binder, NadD inh, SENP1 FRET inh, ATG4B inh)
N#C/C(=C\c1c(N2CCN(Cc3ccccc3)CC2)nc2ccccn2c1=O)S(=O)(=O)c1ccccc1	none
COc1ccc(C(=O)NNC(=S)NC(=O)c2cc(-c3ccccc3)nc3ccccc23)cc1	NR3A LBD binder 14, NadD inh 49 | NadD inh conf 68
COc1ccc(/C=C2\SC(=O)N(CCC(=O)Nc3ccc(S(=O)(=O)Nc4nccs4)cc3)C2=O)cc1	NR3A LBD binder 11, NadD inh 76 | NadD inh conf 60
C=C(C)C1CC=C(C)C(=NNC(=O)c2ccoc2C)C1 (configuration not stated)	none (no result: NR3A LBD binder, NadD inh, SENP1 FRET inh, ATG4B inh)
Cc1ccc(NC(=O)CC2Nc3ccccc3NC2=O)cc1Cl (configuration not stated)	NR3A LBD binder 10.0, NadD inh 31.4 (no result: UCH37 inh) | NadD inh conf inactive
COC(=O)C(C=NO)NC(=O)c1ccccc1 (configuration not stated)	none (no result: NR3A LBD binder, NadD inh, SENP1 FRET inh, ATG4B inh)
C/C(=N\N1CCN(c2ccccc2)CC1)c1ccccc1O	none (no result: UCH37 inh)
Cn1c(=O)n(C)c2cc3[nH]cnc3cc21	none

Assay outcomes: PubChem, several laboratories
